From PubChem BioAssay
In the library only some 1.5% were active in any assay of this set; here they are far more common.
CCR6 antagonist: CCR6 receptor antagonists, primary screen, cell-based, CHO-K1, luminescence, beta-arrestin, uHTS; AID 493098, 2011; CHO-K1 CCR6 PathHunter beta-arrestin, CCL20-stimulated; 340,000 tested, 0.49% active; C-C chemokine receptor type 6 (Homo sapiens), P51684; inhibition, % at 20 µM;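 active = compounds whose inhibition of the agonist-driven luminescence signal at 20 µM reaches about 50%, limit read from the data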;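 note: cells stimulated with CCL20 at 14 nM final; plate controls were DMSO with CCL20 for no effect and DMSO without agonist for full effect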
APJ agonist: agonists of human apelin receptor APJ, primary screen, CHO-K1 cells, PathHunter beta-arrestin, luminescence; P35414; 330,000 tested, 0.11% active; 0% DMSO wells, 100% apelin; activation, % at 20 µM;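 active = activation more than six SD over the plate average, tested at 20 µM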;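 note: 0% = DMSO alone and 100% = apelin-13 at 10 nM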
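assay system = CHO-K1 APJ beta-arrestin complementation cell line | input = cell density 1000 per well | dosing = compound 20 µM once, DMSO 1% | timing = compound 90 min 25 °C, reagent 1 h | measured by = luminescence from split beta-galactosidase complementation, Galacton Star/Emerald II substrate | read-out basis = APJ agonist activity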
APJ antagonist: antagonists of human apelin receptor APJ, primary screen, CHO-K1 cells, beta-arrestin complementation, luminescence. 330,000 tested, 0.32% active. inhibition, % at 20 µM. P35414;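 active = inhibition above about 40% at 20 µM, limit read from the data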;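 note: cells challenged with 10 nM apelin-13 agonist together with compound; plate controls were apelin-13 plus DMSO wells for no effect and DMSO wells lacking apelin-13 for full effect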
CXCR6 block: CXCR6 receptor inhibitors, primary screen, cell-based, beta-arrestin, luminescence, CHO-K1 PathHunter, 1536-well. C-X-C chemokine receptor type 6 (Homo sapiens), O00574. inhibition, % at 20 µM. 360,000 tested, 0.36% active; in the data active = inhibition above about 34%, passing the limit was not always enough;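 note: antagonist mode with CXCL16 agonist at 10 nM final; 0% = 10 nM CXCL16 with DMSO and 100% = unstimulated wells without agonist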
Target sequence (O00574 whole entry, looked up): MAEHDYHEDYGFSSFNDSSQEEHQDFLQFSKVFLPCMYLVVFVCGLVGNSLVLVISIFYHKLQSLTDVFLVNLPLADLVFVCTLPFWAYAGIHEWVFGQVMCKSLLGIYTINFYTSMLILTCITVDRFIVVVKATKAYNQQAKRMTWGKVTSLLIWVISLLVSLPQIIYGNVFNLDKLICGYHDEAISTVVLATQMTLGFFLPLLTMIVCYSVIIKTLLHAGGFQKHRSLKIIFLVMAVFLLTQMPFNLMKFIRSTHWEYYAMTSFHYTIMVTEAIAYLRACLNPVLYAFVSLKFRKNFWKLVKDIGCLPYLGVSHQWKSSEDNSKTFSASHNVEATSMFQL
EBI2 block: EBI2 receptor antagonists, beta-arrestin recruitment, primary screen, cell-based, luminescence, 7a,25-OHC stimulation, uHTS. 7a,25-OHC stimulated. 360,000 tested, 0.81% active. G-protein coupled receptor 183 (Homo sapiens), P32249. inhibition, % at 5 µM; in the data active = inhibition above about 38%;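 note: enzyme fragment complementation signal reports receptor beta-arrestin coupling in cells; 0% = agonist plus DMSO wells and 100% = wells without agonist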
* = called active by the depositor; . = not tested or not shown; ! = not confirmed by another sample.

SMILES	CCR6 antagonist	APJ agonist	APJ antagonist	CXCR6 block	EBI2 block
O=C1c2ccccc2C(=O)N1OS(=O)(=O)c1ccc(F)cc1	70*	.	.	58*	-6
N#CC(C#N)=C1C=CC=CN1/C(=C\c1ccccc1)C(=O)c1cccs1	87*	-3	24	9	-10
O=C(O)c1cccc2c1/C(=N/Nc1ccc([N+](=O)[O-])cc1[N+](=O)[O-])c1ccccc1-2	53*	-5	15	24	19
C=CCn1c(O)c(C2=c3ccccc3=NC2=O)c2ccccc21	91*	4	27	72*	11
COc1ccc([C@H]2CC(=O)C=C(c3ccc(Cl)cc3C)C2)cc1	12	-2	1	-10	25
COc1ccc(C(=O)CC(=O)C(=O)Nc2ccc(Cl)cc2)cc1	53*	.	.	18	-12
O=C(O)CCN1C(=O)/C(=C\c2ccc(-c3nc4ccccc4s3)o2)SC1=S	53*	-2	3	38	27
FC(F)(F)c1cccc(CON=C2CCN(c3ncc(C(F)(F)F)cc3Cl)CC2)c1	29	-4	-12	-2	14
Cc1cccc(N2CCN(c3cccc(C)c3)C2c2cccnc2)c1	12	-1	-12	-10	14
Cc1ccc(-c2csc3nc4c5ccccc5c(NCCCN(C)C)nn4c(=O)c23)cc1	21	11*	14	1	-7
COc1cc2ccccc2cc1C(=O)Nc1ccc(Br)cn1	2	2	7	-17	47*
COc1ccc(-n2c(Cc3cccn3C)nnc2SCC(=O)Nc2ccccc2F)cc1	16	-1	-51	-1	36
O=C(Nc1nc(-c2ccccc2)cs1)C1CCCN(S(=O)(=O)c2cccc([N+](=O)[O-])c2)C1 (stereo not given)	5	-1	-12	-15	1
COc1cc(/C=C2\SC(=S)N(c3cccnc3)C2=O)ccc1O	75*	-9	53*	65*	6
CC1=CC(C)(C)Nc2ccc(OC(=O)c3ccco3)cc21	52*	-8	30	26	2
Cc1cc(C)nc(SCc2cc(=O)c(OC(=O)c3ccc(Cl)c([N+](=O)[O-])c3)co2)n1	13	1	58*	21	1
CCOc1ccccc1OCCCC(=O)N1CCN(S(=O)(=O)c2ccc(C)cc2C)CC1	11	-3	1	5	10
CN(C)C(=O)CSc1cccc2cccnc12	66*	-7	35	55*	19
O=c1[nH][nH]c2c1[C@H](c1ccc(F)cc1)O[C@H](CCc1ccccc1)C2	.	.	.	-3	-1
CCN(CC)c1ccc(C(=C2C=CC(=[N+](CC)CC)C=C2)c2ccccc2)cc1	117*	.	.	103*	32
O=C(/C=C/c1ccccc1)NNc1ccc(Cl)cc1	12	-8	62*	7	4
CCCNC(=O)C1(C)CCN(Cc2ccc(C(=O)OCC)cc2)C1 (stereo not given)	.	.	.	0	-6
O=C(NCc1ccc(N2CCCC2=O)cc1)c1ccc(F)cc1	3	-1	4	0	-3
O=C(Nc1cccnc1)/C(N=Nc1ccc(Cl)c(C(F)(F)F)c1)=C(\O)c1ccccc1	-3	-2	-12	2	8
Cc1cc(C)n2nc(CNS(=O)(=O)c3ccc(C(C)(C)C)cc3)nc2n1	.	.	.	6	-2
SMILES	CCR6 antagonist	APJ agonist	APJ antagonist	CXCR6 block	EBI2 block
Cc1cc(C)c2c(c1)/C(=C/C(=O)c1ccc(Br)s1)C(=O)N2	15	2	-2	9	74*
CC1(C(=O)Nc2cccc(NS(C)(=O)=O)c2)CCN1Cc1ccccc1OC(F)F (stereo not given)	.	.	.	-2	3
COCCn1c(SCC(=O)Nc2c(C)n(C)n(-c3ccccc3)c2=O)nnc1-c1ccncc1	5	-2	4	0	-7
CC(C)c1ccccc1NC(=O)Nc1nnc([C@@H]2C[C@H](O)[C@@H](CO)O2)s1	.	.	.	4	6
O=C(/C=C/c1ccc(F)cc1)NC(=S)N1CCN(c2ccccn2)CC1	10	-3	3	11	17
Cc1ccccc1N1C(=O)CC(Sc2nnc(-c3ccccc3)o2)C1=O (stereo not given)	.	-2	6	52*	1
COC(=O)c1cccc(CN2C(=O)C(C)Oc3ccc(C)cc32)c1 (stereo not given)	.	.	.	-2	6
O=C(COc1ccccc1)N1CCN(C(=O)c2cccc(F)c2)CC1	-14	-2	-10	3	30
CCC(=O)NC(c1ccc(C)cc1)c1cc([N+](=O)[O-])c2cccnc2c1O (stereo not given)	48	.	.	51*	-1
CSc1ncccc1C(=O)OCC(=O)c1cc2ccccc2o1	50*	-12	22	34	4
COCCNC(=O)C1CCCN(Cc2ccc(C#N)cc2)CC1 (stereo not given)	.	.	.	0	-2
O=C(CCOc1ccccc1)OCC(=O)c1cc2ccccc2o1	85*	-10	36	29	-8
CCCCCCCCCCCCCCC[C@@H](O)[C@@H](N)CO	68*	.	.	15	12
O=C1Nc2ccccc2/C1=N\N=C\c1ccc(O)c(O)c1	35	-1	34	32	0
CC1=C/C(=C(\c2cc(C)c(O)c(Br)c2)c2ccccc2S(=O)(=O)O)C=C(Br)C1=O	59*	-5	19	31	4
CCOc1ccc(/C=C/C2=NNC(=O)CC2)cc1	13	-1	-9	-6	-10
C[C@@H]1CN([C@H](C)CO)C(=O)CCCn2cc(nn2)CO[C@H]1CN(C)C(=O)Nc1ccccc1C(F)(F)F	.	.	.	-7	-11
COc1ccc(N2C(=O)CC(Sc3ncn[nH]3)C2=O)c(OC)c1 (stereo not given)	79*	4	9	-4	-2
O=C(CSc1nc(-c2ccco2)cc(C(F)(F)F)n1)NCCCn1ccnc1	-5	-2	-6	48*	-4
Cc1ccc2nc(-c3ccc(-c4cccc(Cl)c4)cc3)c(NCc3ccccc3)n2c1	14	3	-37	12	58*
Cc1ccc(C)c2sc(NC(=O)c3nc4ccccc4s3)nc12	51*	-3	16	38	2
Cc1noc(C)c1C(=O)OC(C)C(=O)c1c[nH]c2ccccc12 (stereo not given)	.	.	.	0	-1
COc1ccc(C(=O)NNC(=O)CSc2nnc(C(C)C)n2C)cc1	-6	-2	-4	2	1
CN(Cc1ccccc1)C(=S)NC(=O)c1ccc(-c2ccccc2)cc1	57*	-2	32	32	8
Cc1ccc(C(=O)NNC(=O)CSc2nnc(-c3ccncc3)n2C)cc1	0	1	5	5	-24
Cc1ccc(C(=O)C2Oc3ccccc3C3CC(c4ccc(C)cc4)=NN23)cc1 (stereo not given)	12	4	5	2	17
